We go through 26 molecules from ChEMBL document CHEMBL1817619, “Synthesis and antimicrobial activity of (E) stilbene derivatives” (Bioorg Med Chem, 2011).

Structures are written as SMILES. Calls of active or inactive are those of the source. No cut-off for these calls is given here.

Test [1] deals with Brevibacillus brevis. In words: Antibacterial activity against Bacillus brevis ATTC 9999 at 10 mg/ml after 24 to 72 hrs by agar diffusion method. It counts as functional, organism-based. A digest of the protocol:
(§1)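 Bacterial plates: nutrient broth (8 g/l) with 1.5% agar, seeded at 45 °C with spores or vegetative cells to 10^6 cfu/ml. Compounds were dissolved in methanol at 10 mg/ml and applied to 6 mm paper discs, which were dried and laid on the plates. Inhibition zone diameter (mm) and type (complete or incomplete) were scored after 24–72 h.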

In test [2] the test system is Enterobacter cloacae subsp. dissolvens. In words: Antibacterial activity against Enterobacter dissolvens ATCC 222 at 10 mg/ml after 24 to 72 hrs by agar diffusion method. It counts as functional, organism-based. A digest of the protocol: as §1
In test [3] the test system is Botrytis cinerea. In words: Antifungal activity against Botrytis cinerea FSU 883 at 10 mg/ml after 24 to 72 hrs by agar diffusion method. The class given is functional, organism-based. A digest of the protocol:
(§2)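 Fungal plates: malt extract/yeast extract (HA) medium with 1.5% agar, seeded at 45 °C with spores or yeast cells to 10^5 cfu/ml. Compounds in methanol at 10 mg/ml were loaded onto 6 mm paper discs and dried before placement. Inhibition zone diameter (mm) and complete or incomplete inhibition were recorded after 24–72 h.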

The subject of test [4] is NIH3T3. In words: Cytotoxicity against mouse NIH/3T3 cells after 96 hrs by sulforhodamine-B colorimetric assay. The class given is cell-based. The conditions noted are these: NIH3T3, 96 h. An outline of the steps:
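Exponentially growing mouse embryonic fibroblasts were seeded and treated 24 h later with serial dilutions for 96 h; DMSO or DMF stayed at or below 0.5%. Cells were fixed with 10% TCA at 4 °C, stained with 0.4% SRB for about 20 min, washed with 1% acetic acid, solubilised in Tris base, and read at 570 nm. Survival is relative to untreated controls. IC50 was obtained by linear interpolation across the 50% line; three independent experiments.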

Test [5] concerns Bacillus subtilis. In words: Antibacterial activity against Bacillus subtilis ATTC 6633 at 10 mg/ml after 24 to 72 hrs by agar diffusion method. The class given is functional, organism-based. A digest of the protocol: as §1
Test [6] deals with Micrococcus luteus. In words: Antibacterial activity against Micrococcus luteus ATCC 381 at 10 mg/ml after 24 to 72 hrs by agar diffusion method. The class given is functional, organism-based. A digest of the protocol:
as §1

Test [7] concerns Eremothecium coryli. The experiment in a line: Antifungal activity against Nematospora coryli ATCC 10647 at 10 mg/ml after 24 to 72 hrs by agar diffusion method. It counts as functional, organism-based. A digest of the protocol: as §2
Test [8] relates to Penicillium chrysogenum. The experiment in a line: Antifungal activity against Penicillium notatum FSU 2721 at 10 mg/ml after 24 to 72 hrs by agar diffusion method. The class given is functional, organism-based. A digest of the protocol:
as §2

In test [9] the test system is Rhizomucor miehei. The experiment in a line: Antifungal activity against Mucor miehei FSU 769 at 10 mg/ml after 24 to 72 hrs by agar diffusion method. It counts as functional, organism-based. A digest of the protocol:
as §2

Test [10] relates to Colletotrichum graminicola. In words: Antifungal activity against Colletotrichum graminicola M2 at 10 mg/ml after 24 to 72 hrs by agar diffusion method. It counts as functional, organism-based. An outline of the steps:
as §2

`COc1ccc(OC)c(/C=C/c2ccc(O)cc2)c1`: the result in test [1] was Active. Further, the outcome in [2] and in test [3] was inactive. It took 7.4 µM to reach half-maximal inhibition in [4] (IC50).

As for `COc1cc(/C=C/c2ccc(O)cc2)cc(OC)c1F`, in test [1], the result was Active. The outcome in [2] and in test [3] was inactive. In addition, the IC50 in [4] amounted to 11.5 µM.

`COc1cc(/C=C/c2ccc(O)cc2)cc(OC)c1` [PTEROSTILBENE]: the outcome in test [1] was Active. Besides, the result in test [2] and in test [3] was inactive. Also, the IC50 in [4] worked out at 12.2 µM.

In the case of `Oc1ccc(O)c(/C=C/c2ccc(O)c(O)c2)c1`, in test [2], the result was inactive. The IC50 in [4] was above 30 µM.

Turning to `Oc1ccc(/C=C/c2cc(O)c(F)c(O)c2)cc1`, the outcome in test [1] was Active. Also, the outcome in [2] and in test [3] was inactive. The same molecule came in with an IC50 in test [4] above 30 µM.

For the molecule `Oc1cccc(/C=C/c2cc(O)cc(O)c2)c1`, the outcome in [1], in test [5] and in test [6] was Active. In addition, the result in test [2] was inactive. This molecule gave an IC50 in [4] above 30 µM.

For the molecule `COc1ccc(/C=C/c2cccc(O)c2)c(OC)c1`, the result in test [1], in test [5] and in [6] was Active. Besides, the outcome in test [2] was inactive. This molecule also came in with an IC50 in [4] of 19.6 µM.

As for `COc1cc(/C=C/c2ccc(OC)c(O)c2)cc(OC)c1`, in test [4], the half-maximal inhibitory concentration (IC50) was 0.2 µM.

For `COc1cc(/C=C/c2ccccc2O)cc(OC)c1F`, the outcome in [1], in test [5] and in test [6] was Active. Further, in test [2], the result was inactive. The IC50 in test [4] came to 14.8 µM.

Consider `COc1cc(/C=C/c2cccc(O)c2)cc(OC)c1`, for which the outcome in test [1], in test [5] and in [6] was Active. Also, the result in test [2] was inactive. The molecule also showed an IC50 in test [4] above 30 µM.

In the case of `Oc1ccc(/C=C/c2cc(F)c(F)c(F)c2)cc1`, the outcome in test [1] and in test [7] was Active. For the same molecule, the outcome in [2] and in [3] was inactive. This molecule also registered an IC50 in test [4] of 6.9 µM.

In the case of `Oc1ccccc1/C=C/c1cc(F)c(F)c(F)c1`, the outcome in test [1], in test [5], in [6], in test [7], in test [8] and in test [9] was Active. Further, the outcome in test [10] and in test [3] was Active. In [2], the result was inactive. For the same molecule, the IC50 in [4] was above 30 µM.

For `Oc1ccc(/C=C/c2cc(O)cc(O)c2)cc1` [RESVERATROL], the outcome in test [1], in test [2] and in test [3] was inactive. Besides, the result in test [6] was Active. The molecule also gave an IC50 in test [4] above 30 µM.

With `COc1ccc(/C=C/c2ccccc2O)c(OC)c1`, the result in test [1], in test [5] and in [6] was Active. Moreover, the result in [2] was inactive. The molecule further came in with an IC50 in test [4] above 30 µM.

For the molecule `Oc1ccc(/C=C/c2cc(O)ccc2O)cc1`, the result in test [1] was Active. The result in test [2] and in [3] was inactive. Besides, the half-inhibitory concentration (IC50) in test [4] stood at 9.6 µM.

Consider `COc1cc(F)c(/C=C/c2cc(O)ccc2O)cc1O`, for which the outcome in test [1], in test [5] and in [6] was Active. Also, the result in test [2] was inactive. In addition, inhibition in test [4] was half-maximal at 21.1 µM (IC50).

In turn, `COc1ccc(/C=C/c2ccc(OC)c(O)c2)c(OC)c1` yielded an IC50 in test [4] of 2.1 µM.

Consider `CN(C)[C@@H]1C(O)=C(C(N)=O)C(=O)[C@@]2(O)C(O)=C3C(=O)c4c(O)cccc4[C@@](C)(O)[C@H]3C[C@@H]12`, for which the result in test [1] was Active.

Consider `COc1ccc(/C=C/c2cc(O)ccc2O)cc1O`, for which the outcome in test [2] was inactive. Further, the 50% inhibitory concentration (IC50) in test [4] was above 30 µM.

Regarding `Oc1ccc(O)c(/C=C/c2ccccc2O)c1`, the result in test [1], in test [5] and in test [6] was Active. Moreover, in [2], the result was inactive. The IC50 in test [4] worked out at 12.4 µM.

For `COc1ccc(/C=C/c2ccc(O)cc2)c(OC)c1`, in [1], the result was Active. Further, the outcome in test [2] and in [3] was inactive. Also, in [4], half-maximal inhibition (IC50) required 8.2 µM.

With `Oc1cccc(/C=C/c2cc(O)c(F)c(O)c2)c1`, the result in [1], in test [5] and in [6] was Active. Moreover, the result in test [2] was inactive. Moreover, the 50% inhibitory concentration (IC50) in test [4] is above 30 µM.

With `COc1cc(/C=C/c2cccc(O)c2)cc(OC)c1F`, the outcome in test [1], in test [5] and in [6] was Active. Further, the outcome in test [2] was inactive. Further, it took 11.8 µM to reach half-maximal inhibition in test [4] (IC50).

Turning to `Oc1cccc(/C=C/c2cc(F)c(F)c(F)c2)c1`, the outcome in [1], in test [5], in test [6] and in [9] was Active. In addition, the outcome in test [2] was inactive. Moreover, the IC50 in [4] was above 30 µM.

On to `COc1ccc(OC)c(/C=C/c2cccc(O)c2)c1`, for which the outcome in test [1], in [5] and in test [6] was Active. In [2], the outcome was inactive. The IC50 in test [4] was found to be 25.8 µM.

As to `Oc1cccc(/C=C/c2cc(O)ccc2O)c1`, the outcome in test [1], in test [5] and in test [6] was Active. Moreover, the outcome in test [2] was inactive. The IC50 in test [4] is 10.5 µM.
